Screening data deposited in PubChem by several laboratories.
Pemphigus Ab inh: inhibitors of pemphigus antibody binding to human desmoglein-3; binding (percent of control), % at 10 µM; DSG3-coupled beads, scFv-anti-DSG3-GFP binding, flow cytometry; stronger effect = lower value; 0.48% of 310,000 active; AID 588358;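 active means binding more than 3 SD below its plate's average and above zero; inconclusive means below that plate limit but binding exactly zero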;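 further: hits lower antibody fragment binding to DSG3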
Target sequence (P32926 whole entry, looked up, the tested form may be a part): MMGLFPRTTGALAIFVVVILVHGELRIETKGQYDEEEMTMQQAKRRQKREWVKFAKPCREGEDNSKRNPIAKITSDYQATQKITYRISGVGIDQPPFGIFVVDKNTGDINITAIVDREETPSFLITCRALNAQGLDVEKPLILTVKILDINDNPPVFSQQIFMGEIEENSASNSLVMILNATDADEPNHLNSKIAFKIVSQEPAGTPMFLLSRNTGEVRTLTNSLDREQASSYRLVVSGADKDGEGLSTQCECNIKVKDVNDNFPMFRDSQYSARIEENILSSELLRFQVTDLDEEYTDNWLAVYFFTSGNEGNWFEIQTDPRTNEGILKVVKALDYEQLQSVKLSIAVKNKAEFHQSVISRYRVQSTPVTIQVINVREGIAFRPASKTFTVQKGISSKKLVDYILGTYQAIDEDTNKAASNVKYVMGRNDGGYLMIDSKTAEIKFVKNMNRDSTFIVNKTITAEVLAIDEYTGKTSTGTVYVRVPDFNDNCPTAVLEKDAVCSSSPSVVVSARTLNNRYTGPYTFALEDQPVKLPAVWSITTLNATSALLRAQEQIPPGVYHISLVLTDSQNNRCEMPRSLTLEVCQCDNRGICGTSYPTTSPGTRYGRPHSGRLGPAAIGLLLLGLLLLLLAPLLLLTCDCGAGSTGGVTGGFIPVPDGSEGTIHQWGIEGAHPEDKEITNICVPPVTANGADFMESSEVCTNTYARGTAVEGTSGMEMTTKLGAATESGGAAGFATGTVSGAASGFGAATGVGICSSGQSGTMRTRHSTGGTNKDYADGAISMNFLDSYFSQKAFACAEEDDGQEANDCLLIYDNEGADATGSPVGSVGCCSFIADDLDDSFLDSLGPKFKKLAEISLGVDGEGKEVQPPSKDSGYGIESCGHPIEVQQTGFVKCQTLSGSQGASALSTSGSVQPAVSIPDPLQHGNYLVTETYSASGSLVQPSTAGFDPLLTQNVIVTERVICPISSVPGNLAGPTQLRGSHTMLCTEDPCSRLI
JMJD2C inh: blocks human GASC-1 demethylase activity. GST-JMJD2C(1-420) H3K9me3 demethylation, DELFIA europium. Q9H3R0. 0.069% of 330,000 active. AID 2099. inhibition, % at 2.35 µM;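 active means more than half of a compound's replicate wells show inhibition beyond 50%, single wells judged on their own value; inconclusive means some, but no more than half, of replicates pass 50% inhibition; inactive means no replicate passes 50% inhibition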;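 further: signal counts dimethyl H3K9 product captured on neutravidin plate; 0% = median of DMSO wells and 100% = 0.3 times that DMSO median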
Arr AP2 block: inhibitors of human beta-arrestin and AP2 interaction | FITC-arrestin peptide / GST-AP2 beads, flow cytometry; AP2 beta2 appendage carries R879A mutation | inhibition, % at 10 µM | 0.31% of 340,000 active | AID 504490;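 active means inhibition above a set limit, near 3 SD of compounds lacking own fluorescence, cut at about 54% in these data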;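 further: plate controls were DMSO wells for no effect and 5 µM unlabelled arrestin peptide for full effect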
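Test system: GST-tagged AP2 beta2-adaptin appendage (R879A) on 4 µm glutathione beads; also added: fluorescein-tagged arrestin peptide at 50 nM final; timing: 12 min plus 1 h, RT; signal: flow cytometry, FL1 (488/535 nm); read-out: percent drop in bead-associated FITC signal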
T cell modulator: modulates CD8 T cell binding to vesicles; 2C CD8+ T cell-vesicle binding, flow cytometry; stronger effect = lower value; response (vesicle binding), % at 7 µM; 0.068% of 330,000 active; AID 2052;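 active means response, share of CD8 T cells binding vesicles, and their 90th percentile fluorescence all below set limits, cut at about 80% in these data, passing the limit was not always enough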;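 further: values below 100% mean blocked vesicle binding to the CD8+ T cells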
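Test system: purified 2C TCR transgenic mouse naive CD8+ T cells. Probe or stimulus: QL9-peptide-loaded Drosophila micro-vesicles bearing Ld, ICAM-1 and B7-1. Incubation: binding step 1.5 h, 37 °C, antibody labelling 20 min, ice. Measured by: flow cytometry of vesicle-bound cells.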
HDAC3 inh: inhibitors of human histone deacetylase 3; O15379; recombinant HDAC3, fluorogenic peptide/trypsin coupled, fluorescence; inhibition, % at 8.3 µM; 0.15% of 320,000 active; AID 2718; in the data active means inhibition above about 26%, passing the limit was not always enough; inconclusive means no clear call, values can overlap the other calls
LANA-H2B inh: blocks KSHV LANA binding to histone H2A/H2B | Q9QR71 | cell-free LANA-H2A/H2B peptide, fluorescence polarization | inhibition, % (no concentration beside the values) | 0.6% of 320,000 active | AID 2629; in the data active means inhibition mostly above about 10%, no sharp cut-off; inactive means mostly below about 6.7%
Active calls of the source: *. Most compounds without a hit are left out; they make up all but 1.6% or so of the library.

What do the screens show for `COc1ccc(C(=O)CSc2nnc(CNc3ccc(C)cc3C)o2)cc1`?
Pemphigus Ab inh: 95; JMJD2C inh: 8; Arr AP2 block: -3; T cell modulator: 294; HDAC3 inh: 2; LANA-H2B inh: -5

What do the screens show for `COc1cccc(N/C=C(\C#N)c2ccc(OCCCF)cc2)c1`?
Pemphigus Ab inh: 73*; JMJD2C inh: 87; Arr AP2 block: -3; T cell modulator: 566; HDAC3 inh: -11; LANA-H2B inh: 4

How did Cc1c(C(=O)NCc2ccoc2)oc2ccc3c(c12)C(=O)CC(C)(C)O3 do in these assays?
Pemphigus Ab inh: 99; JMJD2C inh: 9; Arr AP2 block: -4; T cell modulator: 320; HDAC3 inh: 5; LANA-H2B inh: 29*

What do the screens show for `Cc1ccc(S(=O)(=O)Nc2ccc3c(c2)C(=O)N([C@H](C)CO)C[C@H](C)[C@@H](CN(C)Cc2ccc(-c4ccccc4)cc2)O3)cc1`?
Pemphigus Ab inh: 104; JMJD2C inh: 56*; Arr AP2 block: 3; T cell modulator: 392; HDAC3 inh: inconclusive; LANA-H2B inh: 2

How did O=C(COC(=O)/C=C/c1ccc(Cl)cc1)Nc1ccc2c(c1)OCCO2 do in these assays?
Pemphigus Ab inh: 85; JMJD2C inh: 0; Arr AP2 block: 5; T cell modulator: 148; HDAC3 inh: -4; LANA-H2B inh: 0

How did CCOc1ncccc1C(=O)OCC(=O)NC1CCCCC1 do in these assays?
JMJD2C inh: 14; Arr AP2 block: -9; T cell modulator: 540; HDAC3 inh: 1; LANA-H2B inh: -1

What do the screens show for `O=C(Nc1cccc(-n2cnnn2)c1)C1CCCN(Cc2cccc(C(F)(F)F)c2)C1` (stereo not drawn)?
JMJD2C inh: -4; Arr AP2 block: 4; T cell modulator: 324; HDAC3 inh: -1; LANA-H2B inh: 13*

How did CCC[C@H]1CN(c2ccc(Br)cc2)C(=O)[C@@H]1CC(=O)NC do in these assays?
Pemphigus Ab inh: 111

What do the screens show for `Cc1nc2ccccc2cc1C(=O)N/N=C/c1ccco1`?
Pemphigus Ab inh: 86; JMJD2C inh: 4; Arr AP2 block: 1; T cell modulator: 170; HDAC3 inh: 5; LANA-H2B inh: -1

How did CSc1sc(-c2n[nH]c(=S)n2C)c2c1C=CCC2 do in these assays?
Pemphigus Ab inh: 103; JMJD2C inh: 3; Arr AP2 block: -4; T cell modulator: 243; HDAC3 inh: 34*; LANA-H2B inh: 1

How did CCNC(=S)Nc1ccc2ncoc2c1 do in these assays?
Pemphigus Ab inh: 104; JMJD2C inh: 7; Arr AP2 block: 0; T cell modulator: 111; HDAC3 inh: 2; LANA-H2B inh: 31*

What do the screens show for `COC(=O)c1ccc(-c2sc3nc(N4CCOCC4)c4c(c3c2N)CC(C)(C)OC4)o1`?
Pemphigus Ab inh: 38*; JMJD2C inh: 34; Arr AP2 block: 12; T cell modulator: 203; HDAC3 inh: 1; LANA-H2B inh: -1

Results for C=CC[C@@H](CC(=O)N(CCO)Cc1ccccc1)C(=O)N[C@@H](COC(=O)[C@H](CC=C)CC(=O)OC(C)(C)C)Cc1c[nH]c2ccccc12 ?
Pemphigus Ab inh: 103; Arr AP2 block: -8; T cell modulator: 427; HDAC3 inh: 33*; LANA-H2B inh: 4

Results for CCc1nnc(NC(=O)CSc2nncc(=O)n2N)s1 ?
Pemphigus Ab inh: 85*; JMJD2C inh: 3; Arr AP2 block: 42; T cell modulator: 611; HDAC3 inh: 9; LANA-H2B inh: 3

Results for COc1cc2c(cc1OC)C(C)N(C(=O)/C=C/c1cc(OC)c(OC)c(OC)c1)CC2 (stereo not drawn) ?
Pemphigus Ab inh: 82*; JMJD2C inh: -3; Arr AP2 block: -1; T cell modulator: 102; HDAC3 inh: -8; LANA-H2B inh: 2

Results for CCOc1ccc(-c2c(C(=O)N/N=C/c3cccc(Br)c3)nnn2-c2nonc2N)cc1 ?
Pemphigus Ab inh: 120; JMJD2C inh: 1; Arr AP2 block: 11; T cell modulator: 195; HDAC3 inh: -2; LANA-H2B inh: 20*

How did C/C(=N/NC(=O)c1ccccc1)C1=C(O)CC(C)(C)CC1=O do in these assays?
Pemphigus Ab inh: 99; JMJD2C inh: -20; Arr AP2 block: 5; T cell modulator: 208; HDAC3 inh: 71*; LANA-H2B inh: -4
